Measurements collected from several papers.
Organism: Mycolicibacterium smegmatis
Observed: microbial growth

| Structure (SMILES) | technique | strain | time | MIC |
| --- | --- | --- | --- | --- |
| CCCCc1ccc(-c2c[nH]c(N)n2)cc1 |  | ATCC700084 MC^2155 | 48 h | 150 µM |
| NCC[C@H](O)C(=O)N[C@@H]1C[C@H](N)[C@@H](O[C@H]2O[C@H](CN)[C@@H](O)[C@H](O)[C@H]2O)[C@H](O)[C@H]1O[C@H]1O[C@H](CO)[C@@H](O)[C@H](N)[C@H]1O | broth dilution | MC2155 |  | ≤ 0.5 µg/mL |
| NNC(=O)c1ccncc1 | broth dilution | ATCC700084 MC^2155 |  | 32 µg/mL |
| C/C(=N\NC(=N)N)c1ccc(-c2ccc(/C(C)=N/Nc3ccccc3Cl)cc2)cc1.Cl |  | MC2155 |  | 213 µg/mL |
| Cc1ccc(Nc2nc(-c3cc(C(=O)Nc4ccccc4)no3)cs2)cc1 |  | MC2155 |  | > 64 µg/mL |
| CO[C@@H]1[C@@H](OC(N)=O)[C@@H](O)[C@H](Oc2ccc3c(O)c(NC(=O)c4ccc(O)c(CC=C(C)C)c4)c(=O)oc3c2C)OC1(C)C | resazurin | MC^2155 | 24 h | 8 µg/mL |
| CCCCCCc1ccc(-c2nc(N)[nH]c2C(F)(F)F)cc1 | broth dilution | ATCC700084 MC^2155 |  | > 200 µM |
| CC[C@@H](CO)NCCN[C@@H](CC)CO | resazurin | MC^2155 | 24 h | 0.78 µg/mL |
| O=C(Nc1ccccc1)c1cc(-c2csc(Nc3ccc(Cl)cc3)n2)on1 |  | MC2155 |  | > 64 µg/mL |
| Cc1ccc(-c2c[nH]c(N)n2)cc1 |  | ATCC700084 MC^2155 | 48 h | 100 µM |
| CC(=O)O[C@H]1C[C@@]2(C)[C@@H](C[C@@H](O)[C@H]3[C@@]4(C)CC[C@@H](O)[C@@H](C)[C@@H]4CC[C@@]32C)/C1=C(\CCC=C(C)C)C(=O)O | resazurin | MC^2155 | 24 h | 50 µg/mL |
| NC[C@H]1O[C@H](O[C@H]2[C@H](O)[C@@H](O[C@H]3O[C@H](CO)[C@@H](O)[C@H](N)[C@H]3O)[C@H](N)C[C@@H]2N)[C@H](N)C[C@@H]1O | broth dilution |  | 72 h | 1 µg/mL |
| C[C@@H](O)[C@H]1C(=O)N2C(C(=O)O)=C(SCCN=CN)C[C@H]12 | resazurin | MC^2155 | 24 h | 2.3 µg/mL |
| CO[C@H]1/C=C/O[C@@]2(C)Oc3c(C)c(O)c4c(O)c(c(/C=N/N5CCN(C)CC5)c(O)c4c3C2=O)NC(=O)/C(C)=C\C=C\[C@H](C)[C@H](O)[C@@H](C)[C@@H](O)[C@@H](C)[C@H](OC(C)=O)[C@@H]1C | broth dilution | ATCC700084 MC^2155 |  | 8 µg/mL |
| CO/N=C(\C(=O)N[C@@H]1C(=O)N2C(C(=O)O)=C(COC(C)=O)CS[C@H]12)c1csc(N)n1 | resazurin | MC^2155 | 24 h | 75 µg/mL |
| CCCCCC[C@H](CN1CCC(COc2cccc(C(=NOC)c3ccc(Cl)cc3)c2)CC1)OC(N)=O | agar dilution |  |  | 6.5 µg/mL |
| Cc1ccc(Nc2nc(-c3cc(C(=O)Nc4ccccn4)no3)cs2)cc1 |  | MC2155 |  | > 64 µg/mL |
